Laboratory results as given in ChEMBL document CHEMBL1142937, “Synthesis, affinity profile, and functional activity of muscarinic antagonists with a 1-methyl-2-(2,2-alkylaryl-1,3-oxathiolan-5-yl)pyrrolidine structure” (J Med Chem, 2007).

Columns and labels:
[1] = target: Muscarinic acetylcholine receptor M3 (Homo sapiens, UniProt P20309); experiment: Binding affinity to human cloned muscarinic receptor M3 expressed in CHO cells; type: cell-based
[2] = target: T1, Muscarinic acetylcholine receptor M5 (Homo sapiens, UniProt P08912); experiment: Binding affinity to human cloned muscarinic receptor M5 expressed in CHO cells; type: cell-based
T1 sequence (P08912 whole entry): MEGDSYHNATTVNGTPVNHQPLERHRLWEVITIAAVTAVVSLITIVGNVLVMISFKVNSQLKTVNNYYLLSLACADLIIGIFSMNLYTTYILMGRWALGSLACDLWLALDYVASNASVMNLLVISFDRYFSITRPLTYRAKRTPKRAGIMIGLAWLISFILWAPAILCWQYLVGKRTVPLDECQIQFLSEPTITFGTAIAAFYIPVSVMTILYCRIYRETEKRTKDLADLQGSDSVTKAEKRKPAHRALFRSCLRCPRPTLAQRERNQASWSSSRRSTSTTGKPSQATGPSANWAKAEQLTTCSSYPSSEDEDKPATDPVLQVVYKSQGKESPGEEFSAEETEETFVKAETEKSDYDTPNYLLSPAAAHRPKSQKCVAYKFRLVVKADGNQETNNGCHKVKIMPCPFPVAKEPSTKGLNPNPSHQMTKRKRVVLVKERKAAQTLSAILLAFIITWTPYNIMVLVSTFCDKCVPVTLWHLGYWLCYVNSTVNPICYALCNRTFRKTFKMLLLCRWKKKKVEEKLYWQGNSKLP
How it was run: (§1)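 Equilibrium radioligand binding on CHO cells expressing the cloned human muscarinic subtype. Affinity is reported as pKi.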

[3] = target: T2, Muscarinic acetylcholine receptor M4 (Homo sapiens, UniProt P08173); experiment: Binding affinity to human cloned muscarinic receptor M4 expressed in CHO cells; type: cell-based
T2 sequence (P08173 whole entry): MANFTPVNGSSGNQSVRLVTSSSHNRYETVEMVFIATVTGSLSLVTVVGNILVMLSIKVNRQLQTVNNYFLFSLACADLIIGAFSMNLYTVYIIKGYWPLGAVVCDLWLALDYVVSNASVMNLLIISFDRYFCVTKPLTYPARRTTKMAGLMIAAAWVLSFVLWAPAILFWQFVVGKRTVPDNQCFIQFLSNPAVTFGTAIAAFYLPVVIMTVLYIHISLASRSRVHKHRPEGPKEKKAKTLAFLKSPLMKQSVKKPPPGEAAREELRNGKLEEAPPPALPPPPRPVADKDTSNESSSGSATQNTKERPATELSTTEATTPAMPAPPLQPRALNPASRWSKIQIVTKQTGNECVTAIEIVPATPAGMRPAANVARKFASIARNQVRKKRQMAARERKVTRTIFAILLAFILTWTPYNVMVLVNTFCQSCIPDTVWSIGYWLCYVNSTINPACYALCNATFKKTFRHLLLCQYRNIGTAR

[4] = system: Muscarinic acetylcholine receptor M4, putative (Cavia porcellus); experiment: Antagonist activity at putative muscarinic receptor M4 assessed as contraction of electrically-stimulated guinea pig lung strips; conditions: filed as antagonist
[5] = system: Muscarinic acetylcholine receptor M2 (Cavia porcellus); experiment: Antagonist activity at muscarinic receptor M2 assessed as contraction of electrically-stimulated guinea pig left atria; conditions: for pKb: filed as antagonist; for Kb: read-out: pA2 (converted)
[6] = target: T3, Muscarinic acetylcholine receptor M2 (Homo sapiens, UniProt P08172); experiment: Binding affinity to human cloned muscarinic receptor M2 expressed in CHO cells; type: cell-based; how it was run: as §1
T3 sequence (P08172 whole entry): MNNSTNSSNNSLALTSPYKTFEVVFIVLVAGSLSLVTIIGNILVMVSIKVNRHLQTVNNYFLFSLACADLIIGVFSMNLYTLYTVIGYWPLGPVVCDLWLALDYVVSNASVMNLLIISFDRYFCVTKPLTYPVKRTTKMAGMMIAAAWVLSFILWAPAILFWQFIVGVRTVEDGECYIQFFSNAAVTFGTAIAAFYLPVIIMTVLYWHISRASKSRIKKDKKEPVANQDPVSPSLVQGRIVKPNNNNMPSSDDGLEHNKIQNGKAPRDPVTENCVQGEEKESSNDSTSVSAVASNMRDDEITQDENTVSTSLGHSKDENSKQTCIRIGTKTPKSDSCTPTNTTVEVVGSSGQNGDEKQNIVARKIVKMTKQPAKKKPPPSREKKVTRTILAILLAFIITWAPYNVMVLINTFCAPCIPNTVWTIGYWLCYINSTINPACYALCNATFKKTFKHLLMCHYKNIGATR

[7] = target: T4, Muscarinic acetylcholine receptor M1 (Homo sapiens, UniProt P11229); experiment: Binding affinity to human cloned muscarinic receptor M1 expressed in CHO cells; type: cell-based
T4 sequence (P11229 whole entry): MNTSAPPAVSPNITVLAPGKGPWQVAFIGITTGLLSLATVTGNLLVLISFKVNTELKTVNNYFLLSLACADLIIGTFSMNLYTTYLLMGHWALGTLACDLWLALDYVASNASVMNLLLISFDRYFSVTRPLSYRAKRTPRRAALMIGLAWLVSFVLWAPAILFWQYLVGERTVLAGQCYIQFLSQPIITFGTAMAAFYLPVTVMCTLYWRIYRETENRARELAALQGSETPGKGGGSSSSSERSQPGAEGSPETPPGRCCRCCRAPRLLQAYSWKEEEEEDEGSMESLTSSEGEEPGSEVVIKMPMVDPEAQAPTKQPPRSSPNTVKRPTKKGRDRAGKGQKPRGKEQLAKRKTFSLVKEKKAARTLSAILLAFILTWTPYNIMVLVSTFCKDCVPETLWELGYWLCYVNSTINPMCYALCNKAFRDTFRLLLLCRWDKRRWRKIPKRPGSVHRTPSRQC

[8] = target: Muscarinic acetylcholine receptor M3 (Cavia porcellus) (UniProt Q8VH26); experiment: (§2) Antagonist activity at muscarinic receptor M3 assessed as contraction of guinea pig ileum; type: functional, tissue-based; conditions: filed as antagonist
Muscarinic acetylcholine receptor M3 (Cavia porcellus), sequence (Q8VH26 1-587): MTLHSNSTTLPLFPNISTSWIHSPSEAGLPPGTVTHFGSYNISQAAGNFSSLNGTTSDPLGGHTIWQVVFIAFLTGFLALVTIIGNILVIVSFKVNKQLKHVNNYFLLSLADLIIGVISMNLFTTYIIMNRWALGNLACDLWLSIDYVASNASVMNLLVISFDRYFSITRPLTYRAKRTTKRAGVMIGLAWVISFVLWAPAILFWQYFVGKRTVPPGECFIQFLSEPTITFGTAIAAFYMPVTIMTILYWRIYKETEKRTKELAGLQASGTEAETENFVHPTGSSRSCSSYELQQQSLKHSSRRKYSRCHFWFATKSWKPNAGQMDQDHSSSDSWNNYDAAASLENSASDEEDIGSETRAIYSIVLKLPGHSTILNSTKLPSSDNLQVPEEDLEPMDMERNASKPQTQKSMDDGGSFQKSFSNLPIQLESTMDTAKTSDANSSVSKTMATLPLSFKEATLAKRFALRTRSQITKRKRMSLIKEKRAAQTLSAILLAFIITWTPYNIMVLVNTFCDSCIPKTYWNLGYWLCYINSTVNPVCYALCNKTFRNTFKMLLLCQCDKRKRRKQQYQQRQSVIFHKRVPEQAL
How it was run: (§3)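 Isolated guinea pig tissue preparations (stimulated left atria, ileum, lung strips), run in vitro by a previously described protocol, with the ileum method slightly modified. Agonist dose–response curves were recorded before and after one or two antagonist concentrations. pKb = log(DR−1) − log[B], where DR is the ratio of agonist ED50 after/before antagonist. Some cases were expressed as pA2 from Schild plots constrained to slope −1.0.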

[9] = system: Muscarinic acetylcholine receptor M1, putative (Oryctolagus cuniculus); conditions: Vas deferens, filed as antagonist
[10] = target: Muscarinic acetylcholine receptor M3 (Cavia porcellus, UniProt Q8VH26); experiment: as §2; type: functional, tissue-based; conditions: read-out: pA2 (converted); how it was run: as §3
Muscarinic acetylcholine receptor M3 (Cavia porcellus, UniProt Q8VH26), sequence (Q8VH26 whole entry): as the sequence (Q8VH26 1-587) above

Muscarinic acetylcholine receptor M3 (Homo sapiens, UniProt P20309), sequence (P20309 whole entry): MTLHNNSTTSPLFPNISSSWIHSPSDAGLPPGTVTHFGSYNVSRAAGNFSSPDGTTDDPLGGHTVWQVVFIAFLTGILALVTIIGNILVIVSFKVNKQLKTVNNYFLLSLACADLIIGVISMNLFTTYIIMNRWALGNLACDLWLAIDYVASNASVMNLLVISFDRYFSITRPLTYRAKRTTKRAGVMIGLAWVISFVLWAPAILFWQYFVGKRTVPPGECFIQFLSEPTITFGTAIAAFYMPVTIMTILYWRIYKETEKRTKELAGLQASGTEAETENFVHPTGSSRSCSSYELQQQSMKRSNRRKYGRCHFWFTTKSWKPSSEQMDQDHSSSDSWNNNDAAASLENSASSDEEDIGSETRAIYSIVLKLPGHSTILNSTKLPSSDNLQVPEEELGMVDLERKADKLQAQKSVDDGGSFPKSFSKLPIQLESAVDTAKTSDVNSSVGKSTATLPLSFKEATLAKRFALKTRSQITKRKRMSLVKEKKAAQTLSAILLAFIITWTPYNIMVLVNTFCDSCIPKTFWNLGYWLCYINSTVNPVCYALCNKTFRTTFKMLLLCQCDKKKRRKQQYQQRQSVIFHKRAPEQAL

Structure (SMILES) | Ki [1] | Ki [2] | Ki [3] | pKb [4] | pKb [5] | Ki [6] | Ki [7] | pKb [8] | pKb [9] | Kb [5] | Kb [10]
C[N+](C)(C)C[C@@H]1CS[C@@](c2ccccc2)(C2CCCCC2)O1 | 1.78 nM (antagonist) | 2.82 nM (antagonist) | 6.17 nM (antagonist) | 6.24 | 8.47 | 7.59 nM (antagonist) | 1.1 nM (antagonist) | 8.79 | 8.81 |  | 
CN1CCC[C@H]1[C@H]1CS[C@@](c2ccccc2)(C2CCCCC2)O1 | 0.891 nM (antagonist) | 1.35 nM (antagonist) | 2.34 nM (antagonist) | 6.22 | 8.82 | 2.75 nM (antagonist) | 1.38 nM (antagonist) | 8.92 | 7.41 |  | 
CN1CCC[C@@H]1[C@@H]1CSC(c2ccccc2)(c2ccccc2)O1 | 2.45 nM (antagonist) | 3.24 nM (antagonist) | 2 nM (antagonist) | 6.06 | 7.97 | 2.75 nM (antagonist) | 0.759 nM (antagonist) | 8.44 | 8.66 |  | 
C[N+]1(C)CCC[C@@H]1[C@@H]1CS[C@@](c2ccccc2)(C2CCCCC2)O1 | 0.912 nM (antagonist) | 0.776 nM (antagonist) | 0.708 nM (antagonist) | 6.47 | 8.6 | 0.832 nM (antagonist) | 0.501 nM (antagonist) | 8.79 | 9.53 |  | 
C[N+]1(C)CCC[C@@H]1[C@@H]1CSC(c2ccccc2)(c2ccccc2)O1 | 5.01 nM (antagonist) | 3.47 nM (antagonist) | 3.47 nM (antagonist) | 6.52 | 7.76 | 3.39 nM (antagonist) | 2.34 nM (antagonist) | 8.26 | 8.49 |  | 
C[N+]1(C)CCC[C@H]1[C@H]1CS[C@](c2ccccc2)(C2CCCCC2)O1 | 0.589 nM (antagonist) | 0.2 nM (antagonist) | 0.871 nM (antagonist) | 7.47 |  | 0.776 nM (antagonist) | 0.251 nM (antagonist) | 8.5 | 9.52 | 4.27 nM (antagonist) | 
CN1CCC[C@@H]1[C@@H]1CS[C@@](c2ccccc2)(C2CCCCC2)O1 | 1.45 nM (antagonist) | 1.2 nM (antagonist) | 1.26 nM (antagonist) | 5.98 | 7.13 | 4.47 nM (antagonist) | 0.912 nM (antagonist) | 7.65 | 7.95 |  | 
C[N+]1(C)[C@@H]2C[C@@H](OC(=O)[C@H](CO)c3ccccc3)C[C@H]1[C@@H]1O[C@@H]12 [METHSCOPOLAMINE] |  |  |  |  |  |  |  |  |  |  | 0.617 nM (antagonist)
CN1CCC[C@H]1[C@H]1CSC(c2ccccc2)(c2ccccc2)O1 | 5.25 nM (antagonist) | 5.62 nM (antagonist) | 3.31 nM (antagonist) | 6.41 | 7.58 | 4.9 nM (antagonist) | 3.47 nM (antagonist) | 8.05 | 7.93 |  | 
C[N+]1(C)CCC[C@@H]1[C@@H]1CS[C@](c2ccccc2)(C2CCCCC2)O1 | 4.9 nM (antagonist) | 3.24 nM (antagonist) | 1.82 nM (antagonist) | 6.55 | 8.54 | 1.48 nM (antagonist) | 0.955 nM (antagonist) | 8.84 | 8.49 |  | 
CN1CCC[C@H]1[C@H]1CS[C@](c2ccccc2)(C2CCCCC2)O1 | 1.7 nM (antagonist) | 2 nM (antagonist) | 1.2 nM (antagonist) | 5.92 | 6.91 | 4.27 nM (antagonist) | 1.48 nM (antagonist) | 7.7 | 8.32 |  | 
C[N+]1(C)CCC[C@H]1[C@H]1CSC(c2ccccc2)(c2ccccc2)O1 | 0.741 nM (antagonist) | 0.407 nM (antagonist) | 0.468 nM (antagonist) | 7.79 | 8.78 | 0.468 nM (antagonist) | 0.295 nM (antagonist) | 9.16 | 9.56 |  | 
C[N+]1(C)CCC[C@H]1[C@H]1CS[C@@](c2ccccc2)(C2CCCCC2)O1 | 0.339 nM (antagonist) | 0.107 nM (antagonist) | 0.871 nM (antagonist) | 7.99 |  | 0.955 nM (antagonist) | 0.117 nM (antagonist) | 9.66 | 9.97 | 1 nM (antagonist) | 
CN1CCC[C@@H]1[C@@H]1CS[C@](c2ccccc2)(C2CCCCC2)O1 | 2.19 nM (antagonist) | 2 nM (antagonist) | 1 nM (antagonist) | 6.03 | 8.07 | 1.07 nM (antagonist) | 0.347 nM (antagonist) | 8.55 | 9.16 |  | 
